Hits are enriched below; roughly 4.3% of the tested compounds scored in any of these assays.
ALR H2O2 inh: inhibitors of human ALR sulfhydryl oxidase, primary screen, biochemical, H2O2 detection, HRP-luminol luminescence, single point; purified ALR, DTT oxidation; inhibition, % (no concentration beside the values); actives 3.8% (n = 290,000); AID 485317, 2010;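 active = mean replicate inhibition above about 79%, with every replicate also reaching it, limit read from the data; inconclusive = only one of the two criteria met; inactive = mean below limit and not every replicate reaching it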
Target sequence (P55789 whole entry, looked up): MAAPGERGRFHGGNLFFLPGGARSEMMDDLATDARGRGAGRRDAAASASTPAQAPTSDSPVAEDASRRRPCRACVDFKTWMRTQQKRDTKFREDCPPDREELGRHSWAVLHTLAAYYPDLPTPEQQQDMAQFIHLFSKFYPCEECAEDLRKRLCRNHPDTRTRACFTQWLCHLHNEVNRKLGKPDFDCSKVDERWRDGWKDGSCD
CAL PDZ FP-1: CAL PDZ peptide-binding inhibitors, primary screen, biochemical, fluorescence polarization, Cer-tagged CAL PDZ, HTS; inhibition, % at 20 µM; purified CAL PDZ, TMR-peptide fluorescence polarization, 1 h; Golgi-associated PDZ and coiled-coil motif-containing protein (Homo sapiens), Q9HD26; AID 504414, 2011; actives 0.02% (n = 330,000);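 active = highest replicate inhibition of at least 40%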;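 note: plate controls were DMSO neutral control wells for no effect and unlabeled competitor peptide control wells for full effect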
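System: purified tagged CAL PDZ domain construct (CerCALP). Schedule: 1 h incubation at room temperature before polarization reading. Medium: 25 mM sodium phosphate pH 7.4, 150 mM NaCl, TCEP, IgG, Thesit. Read-out: percent inhibition from loss of millipolarization. Measured by: FP readout, S and P plane fluorescence. Probe or stimulus: fluorescent TMR peptide probe.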
Dyrk1A ADPGlo: rat Dyrk1A kinase inhibitors, primary screen, biochemical, single point, plate reader. Dual specificity tyrosine-phosphorylation-regulated kinase 1A (Rattus norvegicus), Q63470. ADP-Glo luminescence, NFATc1 peptide. inhibition, % at 12.5 µM. actives 0.43% (n = 310,000); in the data active = inhibition above about 50%;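 note: plate controls were vehicle with enzyme for no effect and no enzyme for full effect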
CAL PDZ FP-2: untagged CAL PDZ binding inhibitors, primary screen, biochemical, fluorescence polarization, HTS; Golgi-associated PDZ and coiled-coil motif-containing protein (Homo sapiens), Q9HD26; purified CAL PDZ, TMR-peptide fluorescence polarization, 1 h; inhibition, % at 24.9 µM; actives 0.92% (n = 300,000); AID 602252, 2012;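 active = mean inhibition of at least 30% with at least half of replicates also reaching 30%; inconclusive = no clear call, values can overlap the other calls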;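 note: 0% = DMSO neutral control and 100% = excess unlabeled competitor peptide PRC23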
Rtt109 HAT inh: inhibitors of C. albicans Rtt109/Vps75 HAT, primary screen, biochemical, ThioGlo CoA-SH fluorescence, plate reader; Histone acetyltransferase RTT109 (Candida albicans (strain SC5314 / ATCC MYA-2876)), …; purified Rtt109/Vps75, 4 h; inhibition, % at 34.9 µM; actives 0.16% (n = 330,000); AID 540336, 2011;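 active = inhibition of at least 50% in every replicate; inconclusive = best replicate reaches 50% inhibition but some replicates fall short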
Target sequence (Q5AAJ8 whole entry, looked up): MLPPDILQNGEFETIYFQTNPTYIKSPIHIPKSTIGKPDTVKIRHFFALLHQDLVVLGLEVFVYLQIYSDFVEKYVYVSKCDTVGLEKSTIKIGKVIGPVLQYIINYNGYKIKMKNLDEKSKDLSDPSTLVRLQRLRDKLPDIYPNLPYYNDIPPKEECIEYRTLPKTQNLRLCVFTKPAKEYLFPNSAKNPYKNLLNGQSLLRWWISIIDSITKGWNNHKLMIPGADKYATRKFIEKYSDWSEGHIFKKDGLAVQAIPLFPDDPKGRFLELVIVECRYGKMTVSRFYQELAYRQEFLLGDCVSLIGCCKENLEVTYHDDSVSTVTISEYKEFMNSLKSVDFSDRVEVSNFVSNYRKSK
* marks the source's active call; other numbers are inactive results.

`CC1=CC(=C(C#N)C#N)C=C(C)N1CCC(C)C` gave ALR H2O2 inh -13, CAL PDZ FP-1 -2, Dyrk1A ADPGlo 17, CAL PDZ FP-2 -3 and Rtt109 HAT inh 16.
`CC(=O)Nc1ccc(SCC(=O)c2cc(C)n(Cc3cccs3)c2C)cc1` gave ALR H2O2 inh -11, CAL PDZ FP-1 -2, Dyrk1A ADPGlo 4, CAL PDZ FP-2 -3 and Rtt109 HAT inh -14.
Screening Nc1[nH]nc2nc(-c3ccccc3)[nH]c(=O)c12 returned ALR H2O2 inh 11, CAL PDZ FP-1 -1, Dyrk1A ADPGlo -4, CAL PDZ FP-2 -4 and Rtt109 HAT inh -1.
For COc1cc(NC(=S)N2CCN(S(=O)(=O)c3ccc(C)cc3)CC2)cc(OC)c1 the results were ALR H2O2 inh -11, CAL PDZ FP-1 -2, Dyrk1A ADPGlo -3, CAL PDZ FP-2 -3 and Rtt109 HAT inh -5.
C=CCN1C(=O)/C(=C\c2ccc(C)cc2)N=C1SCC(=O)NCCC was read as ALR H2O2 inh 98*, CAL PDZ FP-1 -1, Dyrk1A ADPGlo 5, CAL PDZ FP-2 -1 and Rtt109 HAT inh 0.
Screening Cn1c(CS/C(N)=N/N=C/c2ccccc2)c(Br)c(=O)n1-c1ccccc1 returned ALR H2O2 inh 98*, CAL PDZ FP-1 0, Dyrk1A ADPGlo 5, CAL PDZ FP-2 -5 and Rtt109 HAT inh -7.
Screening CC(NC(=O)c1cccc(N(C)C)c1)c1ccc(-n2ccnc2)cc1 (stereo not drawn) returned ALR H2O2 inh 98*, CAL PDZ FP-1 -3, Dyrk1A ADPGlo -2, CAL PDZ FP-2 2 and Rtt109 HAT inh 31.
O=C(Cc1ccc(Br)cc1)N1CCOCC1 was read as CAL PDZ FP-1 2, Dyrk1A ADPGlo 1, CAL PDZ FP-2 -2 and Rtt109 HAT inh 6.
`CC(=O)CCSc1nnc(-c2cccc(S(=O)(=O)N3CCOCC3)c2)o1` gave ALR H2O2 inh -1, CAL PDZ FP-1 -3, Dyrk1A ADPGlo 6, CAL PDZ FP-2 0 and Rtt109 HAT inh 0.
`Cc1cccc(NC(=O)CS(=O)(=O)c2c[nH]c3ccccc23)c1C` gave ALR H2O2 inh -16, CAL PDZ FP-1 -2, Dyrk1A ADPGlo 4, CAL PDZ FP-2 55* and Rtt109 HAT inh 1.
`O=C(OCc1ccccc1)N1CCC2CC1c1cc(-c3ccccc3)ccc12` (stereo not drawn) gave CAL PDZ FP-1 0, Dyrk1A ADPGlo 1, CAL PDZ FP-2 53* and Rtt109 HAT inh -5.
For COc1ccc(C(=O)C2CCN(C(=O)c3ccc(OC)cc3)CC2)cc1 the results were CAL PDZ FP-1 3, Dyrk1A ADPGlo -7, CAL PDZ FP-2 74* and Rtt109 HAT inh -13.
COc1cc(SC)ccc1C(=O)OCC(=O)NC1CCCCC1 was read as CAL PDZ FP-1 -1, Dyrk1A ADPGlo 12, CAL PDZ FP-2 -6 and Rtt109 HAT inh 6.
Screening CC(O)(c1ccccc1)c1ccc2ccccc2n1 (stereo not drawn) returned CAL PDZ FP-1 -1, Dyrk1A ADPGlo 1, CAL PDZ FP-2 45* and Rtt109 HAT inh -13.
`COc1ccc(Nc2cc(C)c3c(O)cccc3n2)cc1` gave ALR H2O2 inh 84*, CAL PDZ FP-1 1, Dyrk1A ADPGlo 26, CAL PDZ FP-2 1 and Rtt109 HAT inh 19.
For Cc1ccc(N(CCC#N)C(=O)CN2C(=O)NC(Cc3ccccc3)C2=O)cc1 (stereo not drawn) the results were CAL PDZ FP-1 0, Dyrk1A ADPGlo -7, CAL PDZ FP-2 0 and Rtt109 HAT inh -7.
Screening COCCN1C(=O)C(C(=O)OC)CC2=C1CC(C)(C)CC2=O (stereo not drawn) returned CAL PDZ FP-1 0, Dyrk1A ADPGlo -2, CAL PDZ FP-2 -4 and Rtt109 HAT inh -11.
`O=C(O)CC(CNC(=O)C1CCCN1C(=O)OCc1ccccc1)c1ccccc1` (stereo not drawn) gave ALR H2O2 inh -14, Dyrk1A ADPGlo 3, CAL PDZ FP-2 74* and Rtt109 HAT inh -3.
`COc1ccccc1OCc1ccc(C(=O)NC2CCCCC2)o1` gave ALR H2O2 inh 5, CAL PDZ FP-1 -2, Dyrk1A ADPGlo -4, CAL PDZ FP-2 -3 and Rtt109 HAT inh -4.
For Cc1ccc(Nc2c(-c3ccccc3)nc3cnccn23)cc1 the results were ALR H2O2 inh 98*, CAL PDZ FP-1 0, Dyrk1A ADPGlo 3 and Rtt109 HAT inh 29.
CCCN1CCCc2cc(CN)ccc21 was read as ALR H2O2 inh 100*, CAL PDZ FP-1 -1, CAL PDZ FP-2 -5 and Rtt109 HAT inh 33.
For CN(C)c1cccc(C(=O)Nc2cccc(F)c2)c1 the results were ALR H2O2 inh 98*, CAL PDZ FP-1 -1, Dyrk1A ADPGlo 2, CAL PDZ FP-2 -3 and Rtt109 HAT inh -4.
For CCn1cc(C(=O)OCC(=O)c2cc(C)n(-c3ccc(OC(F)F)cc3)c2C)c(=O)c2ccc(C)nc21 the results were ALR H2O2 inh 4, CAL PDZ FP-1 -1, Dyrk1A ADPGlo -4, CAL PDZ FP-2 -3 and Rtt109 HAT inh 16.
`O=C1[C@@H]2C(c3ccc(F)cc3)=NO[C@@H]2C(=O)N1Cc1ccccc1` gave ALR H2O2 inh 0.
COc1nc(Oc2ccc(/C=N/O)cc2)nc(N(C)C)n1 was read as ALR H2O2 inh 99*, CAL PDZ FP-1 -1, Dyrk1A ADPGlo 7, CAL PDZ FP-2 2 and Rtt109 HAT inh 6.
`CC1CN(C(=O)COC(=O)c2cccc(S(=O)(=O)N3CCc4ccccc43)c2)CC(C)O1` (stereo not drawn) gave ALR H2O2 inh -1, CAL PDZ FP-1 19, Dyrk1A ADPGlo 1, CAL PDZ FP-2 59* and Rtt109 HAT inh -2.
Screening CCOc1ccc(N(C(=O)c2ccc3c(c2)OCO3)C2C=CS(=O)(=O)C2)cc1 (stereo not drawn) returned ALR H2O2 inh 0, CAL PDZ FP-1 -2, Dyrk1A ADPGlo -2, CAL PDZ FP-2 2 and Rtt109 HAT inh -2.
c1ccc(Cn2nnnc2C(c2cccnc2)N2CCN(c3ccccc3)CC2)cc1 (stereo not drawn) was read as ALR H2O2 inh 98*, CAL PDZ FP-1 -3, Dyrk1A ADPGlo 4, CAL PDZ FP-2 -1 and Rtt109 HAT inh 6.
Screening CC(=O)N1CCN(c2ccc(NCc3ccc(-c4cccc(Cl)c4)o3)cc2)CC1 returned ALR H2O2 inh 85*, CAL PDZ FP-1 -2, Dyrk1A ADPGlo 5, CAL PDZ FP-2 1 and Rtt109 HAT inh -5.
Screening CC(C)(C)c1ccc(C(=O)Oc2ccccc2CCC(=O)O)cc1 returned ALR H2O2 inh 91*.

Screening data deposited in PubChem by Broad Institute.
